Test results from ChEMBL document CHEMBL4041498, “Antibacterial and Cytotoxic Actinomycins Y6-Y9 and Zp from Streptomyces sp. Strain Gö-GS12” (J Nat Prod, 2016).
Values after ≈ are worked out from the molar mass of the structure shown. Numbered stars: 1 amine (or outer) side, 2 acyl side, 3 side chain; on linkers, the order of the positions; unused ones are H or OH. Bridge positions count the residues as written; N and C are the ends. Square brackets hold non-standard residues; d marks the D form. Peptide text beside a SMILES is read from it. I, II: the chains in the order shown. Actinocin(1to9) = Cc1c2oc3c(C)ccc(C(=O)[*:2])c3nc-2c(C(=O)[*:1])c(N)c1=O; Actinocin(9to1) = Cc1c2oc3c(C)ccc(C(=O)[*:1])c3nc-2c(C(=O)[*:2])c(N)c1=O; Pro(3S-OH,5S-Me) = C[C@H]1C[C@H](O)[C@@H](C(=O)O)N1; X2 = O=C([C@@H](N[*:1])[C@@H](CCl)O[*:3])[*:2]; X1 = O=C([C@@H](N[*:1])[C@@H](CO)O[*:3])[*:2]; Pro(5S-Me) = C[C@H]1CC[C@@H](C(=O)O)N1; Pro(4-oxo) = O=C1CN[C@H](C(=O)O)C1; NMeV = CN[C@H](C(=O)O)C(C)C; NMeA = CN[C@@H](C)C(=O)O; Sar = CNCC(=O)O

How the values were obtained:
Micrococcus luteus = experiment: Antibacterial activity against Micrococcus luteus ATCC 15307 after incubated for 16 to 48 hrs at 28 to 37 degC by spectrofluorometric method; assay type: functional
Procedure, shortened: (§1)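 Overnight cultures (16 h, 37 °C, 250 rpm) were grown in tryptic soy broth (S. aureus, M. luteus), LB (B. subtilis, E. coli), nutrient broth (S. enterica), Middlebrook 7H9 + OADC (M. aurum) or YAPD (S. cerevisiae). They were diluted to OD600 ~0.1 and exposed to serial dilutions from a final maximum of ~10 μg/mL, then shaken at 160 rpm. OD600 was normalized to DMSO control, and MIC was taken as the lowest concentration inhibiting growth.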

Staphylococcus aureus = experiment: Antibacterial activity against Staphylococcus aureus ATCC 6538 after incubated for 16 to 48 hrs at 28 to 37 degC by spectrofluorometric method; assay type: functional; procedure, shortened: as §1
Bacillus spizizenii = experiment: Antibacterial activity against Bacillus subtilis ATCC 6633 after incubated for 16 to 48 hrs at 28 to 37 degC by spectrofluorometric method; assay type: functional; procedure, shortened: as §1
Escherichia coli = experiment: Antibacterial activity against Escherichia coli ATCC 12435 after incubated for 16 to 48 hrs at 28 to 37 degC by spectrofluorometric method; assay type: functional; procedure, shortened: as §1
[1] = Antibacterial activity against Salmonella enterica ATCC 10708 after incubated for 16 to 48 hrs at 28 to 37 degC by spectrofluorometric method; assay type: functional; procedure, shortened: as §1
Mycolicibacterium aurum = experiment: Antibacterial activity against Mycobacterium aurum ATCC 23366 after incubated for 16 to 48 hrs at 28 to 37 degC […]; assay type: functional
Saccharomyces cerevisiae = experiment: Antifungal activity against Saccharomyces cerevisiae ATCC 204508 after incubated for 16 to 48 hrs at 28 to 37 degC by spectrofluorometric method; assay type: functional
PC-3 = experiment: Cytotoxicity against human PC3 cells assessed as reduction in cell viability after 48 hrs by alamar blue assay; assay type: functional, cell-based; settings: PC-3, 48 h
Procedure, shortened: (§2)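 A549 cells were grown in DMEM/F-12 Kaighn's and PC3 cells in MEM/EBSS, both with 10% heat-inactivated FBS, penicillin/streptomycin and 2 mM L-glutamine. Cells were seeded at 5 × 10^3 per well, attached 24 h at 37 °C in 5% CO2, then exposed for 2 days. Values are % of untreated control from three independent experiments.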

A549 = experiment: Cytotoxicity against human A549 cells assessed as reduction in cell viability after 48 hrs by alamar blue assay; assay type: functional, cell-based; settings: A549, 48 h; procedure, shortened: as §2

Compound: Cc1c2oc3c(C)ccc(C(=O)N[C@@H]4C(=O)N[C@H](C(C)C)C(=O)N5[C@H](C(=O)N(C)CC(=O)N(C)[C@@H](C(C)C)C(=O)O[C@@H]4C)[C@@H](O)C[C@@H]5C)c3nc-2c(C(=O)OC[C@H](O)[C@@H]2NC(=O)[C@H](C)N(C)C(=O)CN(C)C(=O)[C@@H]3CC(=O)CN3C(=O)[C@@H](C(C)C)NC2=O)c(N)c1=O
- MIC (Micrococcus luteus): 4.67 mg/L (≈ 3.63 µM)
- MIC (Staphylococcus aureus): > 9.33 mg/L
- MIC (Bacillus spizizenii): > 9.33 mg/L
- MIC (Escherichia coli): > 9.33 mg/L
- MIC [1]: > 9.33 mg/L
- MIC (Mycolicibacterium aurum): > 9.33 mg/L
- MIC (Saccharomyces cerevisiae): > 9.33 mg/L

Compound: Cc1c2oc3c(C)ccc(C(=O)N[C@@H]4C(=O)N[C@H](C(C)C)C(=O)N5[C@H](C(=O)N(C)CC(=O)N(C)[C@@H](C(C)C)C(=O)O[C@@H]4C)[C@@H](O)C[C@@H]5C)c3nc-2c2c(c1=O)N[C@H]([C@@H]1NC(=O)[C@H](C)N(C)C(=O)CN(C)C(=O)[C@@H]3CC(=O)CN3C(=O)[C@@H](C(C)C)NC1=O)COC2=O
- MIC (Micrococcus luteus): 0.59 mg/L (≈ 0.465 µM)
- MIC (Staphylococcus aureus): 2.37 mg/L (≈ 1.87 µM)
- MIC (Bacillus spizizenii): 0.59 mg/L (≈ 0.465 µM)
- MIC (Escherichia coli): > 9.46 mg/L
- EC50 (PC-3): 0.0767 µM
- EC50 (A549): 0.0715 µM
- MIC [1]: > 9.46 mg/L
- MIC (Mycolicibacterium aurum): 0.95 mg/L (≈ 0.748 µM)
- MIC (Saccharomyces cerevisiae): 9.46 mg/L (≈ 7.45 µM)

Compound: Cc1c2oc3c(C)ccc(C(=O)N[C@@H]4C(=O)N[C@H](C(C)C)C(=O)N5[C@@H](C)CC[C@H]5C(=O)N(C)CC(=O)N(C)[C@@H](C(C)C)C(=O)O[C@@H]4C)c3nc-2c(C(=O)N[C@@H]2C(=O)N[C@H](C(C)C)C(=O)N3[C@@H](C)CC[C@H]3C(=O)N(C)CC(=O)N(C)[C@@H](C(C)C)C(=O)O[C@@H]2C)c(N)c1=O (I: T[dV][Pro(5S-Me)][Sar][NMeV] / II: T[dV][Pro(5S-Me)][Sar][NMeV]; ester I:1-I:C, II:1-II:C; linker I:N-II:N via Actinocin(9to1))
- MIC (Bacillus spizizenii): 0.006 mg/L (≈ 0.00467 µM)
- MIC [1]: > 9.36 mg/L

Compound: Cc1c2oc3c(C)ccc(C(=O)N[C@@H]4C(=O)N[C@H](C(C)C)C(=O)N5[C@H](C(=O)N(C)CC(=O)N(C)[C@@H](C(C)C)C(=O)O[C@@H]4C)[C@@H](O)C[C@@H]5C)c3nc-2c(C(=O)N[C@@H]2C(=O)N[C@H](C(C)C)C(=O)N3CC(=O)C[C@H]3C(=O)N(C)CC(=O)N(C)[C@@H](C)C(=O)O[C@@H]2C)c(N)c1=O (I: T[dV][Pro(4-oxo)][Sar][NMeA] / II: T[dV][Pro(3S-OH,5S-Me)][Sar][NMeV]; ester I:1-I:C, II:1-II:C; linker I:N-II:N via Actinocin(1to9))
- MIC [1]: > 9.45 mg/L

Compound: Cc1c2oc3c(C)ccc(C(=O)N[C@@H]4C(=O)N[C@H](C(C)C)C(=O)N5[C@H](C(=O)N(C)CC(=O)N(C)[C@@H](C(C)C)C(=O)O[C@@H]4C)[C@@H](O)C[C@@H]5C)c3nc-2c(C(=O)OC[C@H](O)[C@@H]2NC(=O)[C@H](C)N(C)C(=O)CN(C)C(=O)[C@@H]3C[C@@H](O)CN3C(=O)[C@@H](C(C)C)NC2=O)c(N)c1=O
- MIC (Micrococcus luteus): 4.66 mg/L (≈ 3.61 µM)
- MIC (Staphylococcus aureus): > 9.32 mg/L
- MIC (Bacillus spizizenii): > 9.32 mg/L
- MIC (Escherichia coli): > 9.32 mg/L
- MIC [1]: > 9.32 mg/L
- MIC (Mycolicibacterium aurum): > 9.32 mg/L
- MIC (Saccharomyces cerevisiae): > 9.32 mg/L

Compound: Cc1c2oc3c(C)ccc(C(=O)N[C@@H]4C(=O)N[C@H](C(C)C)C(=O)N5[C@H](C(=O)N(C)CC(=O)N(C)[C@@H](C(C)C)C(=O)O[C@@H]4C)[C@@H](O)C[C@@H]5C)c3nc-2c(C(=O)N[C@@H]2C(=O)N[C@H](C(C)C)C(=O)N3CC(=O)C[C@H]3C(=O)N(C)CC(=O)N(C)[C@@H](C)C(=O)O[C@@H]2CO)c(N)c1=O (I: [X1][dV][Pro(4-oxo)][Sar][NMeA] / II: T[dV][Pro(3S-OH,5S-Me)][Sar][NMeV]; ester I:1-I:C, II:1-II:C; linker I:N-II:N via Actinocin(1to9))
- MIC (Micrococcus luteus): 0.12 mg/L (≈ 0.0932 µM)
- MIC [1]: > 9.33 mg/L

Compound: Cc1c2oc3c(C)ccc(C(=O)N[C@@H]4C(=O)N[C@H](C(C)C)C(=O)N5[C@H](C(=O)N(C)CC(=O)N(C)[C@@H](C(C)C)C(=O)O[C@@H]4C)[C@@H](O)C[C@@H]5C)c3nc-2c(C(=O)N[C@@H]2C(=O)N[C@H](C(C)C)C(=O)N3CC(=O)C[C@H]3C(=O)N(C)CC(=O)N(C)[C@@H](C)C(=O)O[C@@H]2CCl)c(N)c1=O (I: [X2][dV][Pro(4-oxo)][Sar][NMeA] / II: T[dV][Pro(3S-OH,5S-Me)][Sar][NMeV]; ester I:1-I:C, II:1-II:C; linker I:N-II:N via Actinocin(1to9))
- MIC [1]: > 9.2 mg/L

Compound: Cc1c2oc3c(C)ccc(C(=O)N[C@@H]4C(=O)N[C@H](C(C)C)C(=O)N5CCC[C@H]5C(=O)N(C)CC(=O)N(C)[C@@H](C(C)C)C(=O)O[C@@H]4C)c3nc-2c(C(=O)N[C@@H]2C(=O)N[C@H](C(C)C)C(=O)N3CCC[C@H]3C(=O)N(C)CC(=O)N(C)[C@@H](C(C)C)C(=O)O[C@@H]2C)c(N)c1=O [DACTINOMYCIN] (I: T[dV]P[Sar][NMeV] / II: T[dV]P[Sar][NMeV]; ester I:1-I:C, II:1-II:C; linker I:N-II:N via Actinocin(1to9))
- MIC (Micrococcus luteus): 0.003 mg/L (≈ 0.00239 µM)
- MIC (Staphylococcus aureus): 0.006 mg/L (≈ 0.00478 µM)
- MIC (Bacillus spizizenii): 0.002 mg/L (≈ 0.00159 µM)
- MIC [1]: 9.57 mg/L (≈ 7.62 µM)
- MIC (Mycolicibacterium aurum): 0.6 mg/L (≈ 0.478 µM)
- MIC (Saccharomyces cerevisiae): 4.79 mg/L (≈ 3.82 µM)

Compound: Cc1c2oc3c(C)ccc(C(=O)N[C@@H]4C(=O)N[C@H](C(C)C)C(=O)N5[C@@H](C)CC[C@H]5C(=O)N(C)CC(=O)N(C)[C@@H](C(C)C)C(=O)O[C@@H]4C)c3nc-2c(C(=O)N[C@@H]2C(=O)N[C@H](C(C)C)C(=O)N3CC(=O)C[C@H]3C(=O)N(C)CC(=O)N(C)[C@@H](C)C(=O)O[C@@H]2C)c(N)c1=O (I: T[dV][Pro(4-oxo)][Sar][NMeA] / II: T[dV][Pro(5S-Me)][Sar][NMeV]; ester I:1-I:C, II:1-II:C; linker I:N-II:N via Actinocin(1to9))
- MIC (Micrococcus luteus): 0.003 mg/L (≈ 0.00239 µM)
- MIC [1]: > 9.57 mg/L
